Sampled rows, rich in hits. Any-hit rate of the full collection: about 2.9%.
Wee1 degr inh: Wee1 degradation inhibitors, primary screen, cell-based, HeLa, Wee1K328M-luciferase, luminescence | HeLa Luc-Wee1K328M stability; 100% = proteasome inhibitor MG132 effect | reporter increase, % at 5 µM | hit rate 1.2% among 220,000;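 active = activation above the mean of all tested compounds plus 3 SD, set per screening run, cut at about 8.8% in these data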;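 note: cells exposed to compound for 20 h before luminescence read; 0% = DMSO alone and 100% = MG132 at 30 µM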
Target sequence (P30291 whole entry K328M): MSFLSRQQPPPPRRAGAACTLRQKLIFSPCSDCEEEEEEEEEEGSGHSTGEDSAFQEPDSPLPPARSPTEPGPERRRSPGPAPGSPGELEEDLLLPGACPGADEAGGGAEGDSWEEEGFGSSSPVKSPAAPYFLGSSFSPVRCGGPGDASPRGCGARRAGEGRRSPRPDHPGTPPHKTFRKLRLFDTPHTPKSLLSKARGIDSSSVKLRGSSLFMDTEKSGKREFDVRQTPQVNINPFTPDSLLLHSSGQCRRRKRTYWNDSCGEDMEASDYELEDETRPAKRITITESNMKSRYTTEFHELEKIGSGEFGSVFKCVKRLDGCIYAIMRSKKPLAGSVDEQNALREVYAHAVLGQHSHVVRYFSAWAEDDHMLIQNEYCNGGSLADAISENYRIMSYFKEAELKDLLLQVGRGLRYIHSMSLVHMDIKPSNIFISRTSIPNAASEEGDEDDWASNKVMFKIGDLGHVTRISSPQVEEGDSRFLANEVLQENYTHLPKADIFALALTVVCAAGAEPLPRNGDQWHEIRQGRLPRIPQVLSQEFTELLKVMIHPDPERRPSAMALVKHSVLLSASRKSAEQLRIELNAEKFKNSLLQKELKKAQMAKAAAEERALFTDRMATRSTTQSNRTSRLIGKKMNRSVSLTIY
MT stabilizer: microtubule stabilizers in HeLa cells, primary screen, imaging, high-content imaging; HeLa tubulin immunostaining HCS, 24 h; share of cells brighter than vehicle mean+2SD; % tubulin-high responders, % at 10 µM; hit rate 0.83% among 200,000; AID 2205, 2009;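 active = plate Z-score above 3 for both tubulin-high and condensed-nucleus cell shares, with cell loss under 80%, at 10 µM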;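 note: anti alpha tubulin signal scored within the nucleus-defined area of each cell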
Insulin prom up: insulin promoter activators in MIN6 cells, imaging, high-content screening, mouse beta cells. hit rate 0.3% among 190,000. z-score at 5 µM. MIN6 insulin promoter-GFP reporter; stronger effect = higher value;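 active = z-score above 3 at 5 µM with at least 500 cells counted in the well; inconclusive = wells under 500 cells, flagged as cytotoxic or low count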
Autophagy HCS: autophagy modulators in MEF cells, primary screen, imaging, high-content, MEF GFP-LC3; MEF GFP-LC3 puncta imaging; test concentration mostly 10 µM; calls only at 10 µM (by protocol); hit rate 0.98% among 190,000; AID 463193, 2010;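 active = percentage of spot-positive cells more than 3 SD above its plate mean, without a fluorescence outlier flag or 80% toxicity; inconclusive = no clear call, values can overlap the other calls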;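 note: spot-positive cell cutoff set from DMSO-treated cells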
bCat nuc transl: modulators of beta-catenin nuclear translocation, primary screen, imaging, HeLa cells, immunofluorescence, high-content; nuclear translocation activity, % at 5 µM; hit rate 0.3% among 190,000;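 active = nuclear translocation activity above 50% at 5 µM, with a well cell count of 50 or more; inconclusive = wells under 50 cells across six images, flagged as toxic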;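 note: per-cell ratio of nuclear to cytoplasmic median beta-catenin stain intensity; plate controls were DMSO negative control for no effect and GSK-3 inhibitor IX positive control for full effect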
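Read-out: Nuclear/cytoplasmic beta-catenin signal ratio, % activation | Assay system: Human HeLa cell line | Times: 24 h compound exposure at 37°C, 5% CO2 | Signal: Fluorescence imaging of beta-catenin antibody stain plus DAPI | Dosing: 5 µM primary, 0.02–20 µM confirmation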
* marks the source's active call; other numbers are inactive results; i = inactive; ? = inconclusive; . = not tested or not shown; + = active, no number.

SMILES	Wee1 degr inh	MT stabilizer	Insulin prom up	Autophagy HCS	bCat nuc transl
O=S(=O)(NCC1CCCO1)c1ccc(-c2ccc(Cl)cc2)cc1 (stereo not given)	-2	5	-0.56	+	-3
COc1cc(NC(=O)CSc2ncnc3scc(-c4ccccc4)c23)c(C(=O)O)cc1OC	-1	3	0.26	i	1
Cc1nc2c(sc3nc4c(cc32)COC(C)(C)C4)c(=O)n1CC(=O)NCc1ccco1	9.3*	28*	.	i	.
CC(=O)c1c(C)[nH]c(C(=O)N2CCCCCC2)c1C	8.9*	4	-0.1	i	0
CCCCCCCc1c(O)nc(SCCN2CCOCC2)[nH]c1=O	-3	3	-0.18	i	1
CCOc1ccc(C(=O)NC(=S)Nc2cccc(S(=O)(=O)NC3=NCCC3)c2)cc1	9.5*	17*	0.26	i	24
O=C(c1cccc2ccccc12)C1CCCN(C(=O)c2ccc(N3CCOCC3)cc2)C1 (stereo not given)	-3	1	-0.8	i	1
Cc1cc(Nc2cccc(Cl)n2)n(-c2ccccc2)n1	-1	5	0.53	i	2
Cn1c(=O)c2c(ncn2CC(=O)N/N=C/C=C\c2ccccc2[N+](=O)[O-])n(C)c1=O	-3	.	0.03	.	0
CCOc1ccc(C2C(C#N)=C(N)N3C(=C2C#N)Sc2ccccc23)cc1 (stereo not given)	.	.	1.6	.	-6
CCN(c1ccccc1)S(=O)(=O)c1ccc(N)c(OC)c1	3	22*	.	i	111*
Cc1cc(N2C(=O)C3C4C=CC(C4)C3C2=O)ccc1Br (stereo not given)	-3	4	.	i	-1
CCOc1cc(C2c3c(oc4cc(C)c(Cl)cc4c3=O)C(=O)N2Cc2ccco2)ccc1O (stereo not given)	-1	6	-0.1	+	-2
Cc1ccc(C)c2[nH]c(=O)c(CN(CCN3CCCC3)C(=O)Nc3cccc(Cl)c3)cc12	-2	1	.	+	0
COc1ccc(C2CCCN2C(=O)Nc2ccc(Cl)cc2)cc1OC (stereo not given)	0	5	-0.62	+	.
Cc1ccc2oc(/N=C(\N)NC(=O)C3CC3)nc2c1	9.3*	.	0.13	.	3
N#Cc1ccc(-c2cccnc2)nc1SCC(=O)Nc1sc2c(c1C#N)CCC2	2	4	0.73	i	0
c1ccc(CC2CCN(C3=Nc4cccc5cccc3c45)CC2)cc1	0	2	.	+	-2
COc1ccccc1/C=C/C(=O)c1cc(Br)ccc1OC(=O)c1ccco1	13*	3	.	i	.
Cc1ccc(C(=O)c2oc3ccccc3c2NC(=O)c2cc(-c3ccccc3O)n[nH]2)cc1	1	i	0.08	+	-2
COc1cc(C2SCCS2)cc(Br)c1Oc1ncccc1[N+](=O)[O-]	13*	.	-0.35	.	-2
Cc1ccc(NC(=O)c2cc(NC(=O)c3ccco3)ccc2N2CCOCC2)cc1Cl	-2	2	-1.3	+	-6
CCCC(=O)N1N=C(c2ccccc2)CC1c1cn(C)c2ccccc12 (stereo not given)	-3	1	-0.02	i	6
C/C(=N\N=C1\NC(=O)CC(C(=O)O)S1)c1cccs1 (stereo not given)	-4	2	.	i	.
O=C(NCCCN1CCOCC1)C(=O)N/N=C/c1ccccc1Cl	1	.	0.21	.	0
SMILES	Wee1 degr inh	MT stabilizer	Insulin prom up	Autophagy HCS	bCat nuc transl
COc1c(C)cc(Br)cc1C(=O)Nc1ccc(Cc2ccncc2)cc1	-1	3	0.71	+	-4
CCOC(=O)N1CCC(N(CCOC)C(=O)Nc2ccc(Cl)c(Cl)c2)CC1	2	5	-0.28	+	.
O=C(O)c1cc(-c2c[nH]c3ccccc23)nc2cc3ccccc3cc12	5	.	-0.6	.	0
Cc1cc(C)c(NC(=O)COc2ccccc2C(=O)Nc2ccc3c(c2)oc2ccccc23)c(C)c1	0	1	-0.92	+	.
CCN1C(=O)C(O)(C2COC(C)(C)CC2=O)c2cc(Br)ccc21 (stereo not given)	0	2	.	+	.
O=C(CN1C(=O)c2ccccc2S1(=O)=O)Nc1ccc(S(=O)(=O)N2CCCCC2)cc1	9.1*	2	-0.15	i	0
Cc1ccc(C(=O)c2oc3ccccc3c2NC(=O)c2cc(-c3cc(C)ccc3O)n[nH]2)cc1	-1	.	-0.58	.	0
COC(=O)Cn1c2ccc(F)cc2c2nc(C)sc21	-1	3	0.18	i	-3
COc1ccc2cc3cc(C(=O)NCCN4CCc5ccccc5C4)oc3nc2c1	3	1	.	i	.
Oc1[nH]c2ccccc2c1N=Nc1ccc(F)cc1	-1	3	-0.19	i	4
CN(c1ccccc1)C(c1ccc(F)cc1)c1nnnn1C1CCCC1 (stereo not given)	2	2	-0.09	i	-1
COc1ccc(-c2nc(NC(=O)c3[nH]c(C)c(C(C)=O)c3C)sc2C)cc1	-2	5	-1.2	i	1
CC(/C=N/NC(=O)c1cccnc1)=C\c1ccccc1	-2	5	-0.1	i	-2
Cn1cccc1-c1nc2ccc(NC(=O)c3ccc([N+](=O)[O-])cc3)cc2[nH]1	1	2	-0.92	i	.
O=C(Cn1c(=O)oc2cc(S(=O)(=O)N3CCCCC3)ccc21)N1CCc2ccccc21	-1	3	-0.7	+	-6
NS(=O)(=O)c1ccc(NC(=O)COC(=O)c2ccc(Cl)cc2[N+](=O)[O-])cc1	11*	.	-0.08	.	1
CCOc1ccccc1CNCCNC(=O)c1nonc1N	3	.	1.5	.	0
N#CNc1nc(O)cc(=O)[nH]1	-2	.	-0.25	.	-4
O=C(c1sc2ccccc2c1Cl)N(Cc1ccccc1Cl)C1CCS(=O)(=O)C1 (stereo not given)	9.4*	4	0.76	i	0
CCn1ncc(Br)c1C(=O)Nc1sc2c(c1C(N)=O)CCC2	2	2	3.5*	i	-4
COc1ccc(-c2nnc(SCC(=O)Nc3sc4c(c3C#N)CCCC4)n2-c2ccccc2)cc1	-2	20*	0.16	+	1
Cn1cc(Br)c(NS(=O)(=O)c2ccc(Cl)s2)n1	7	.	0.42	.	-2
Cc1ccc(NC(=S)NNC(=O)c2ccccc2OC(F)F)cc1	-1	45*	-0.14	i	1
O=C1CC(c2ccccc2)CC(O)=C1C=Nc1cccc(Cl)c1 (stereo not given)	9.6*	1	0.98	i	-2
COc1ccc(CCN2CC(C(=O)Nc3cccc(C(C)=O)c3)CC2=O)cc1OC (stereo not given)	0	0	0.09	+	1
O=C(N/N=C\c1cc(Br)cs1)C1COc2ccccc2O1 (stereo not given)	5	43*	-0.77	i	1
COc1ccc(/C=N/NC(=O)c2[nH]c3ccc(Br)cc3c2-c2ccccc2)cc1	0	14*	-2.9	i	42
Cc1cc(C)nc(N/N=C/C2=C(N3CCOCC3)C(=C\c3ccc(Cl)cc3)/CC2)n1	2	3	.	i	-1
CCCOc1c(OC)cccc1C1CC(=O)Nc2cc(OC)c(OC)c(OC)c21 (stereo not given)	2	3	.	i	.
